Laboratory results as given in ChEMBL document CHEMBL3393048, “Discovery of potent cytotoxic ortho-aryl chalcones as new scaffold targeting tubulin and mitosis with affinity-based fluorescence” (J Med Chem, 2014).
Active and inactive are the calls of the source. The calls are words filed in the database; no cut-off is given here.

Experiments:
[1] = Antiproliferative activity against human HCT8 cells after 48 hrs by SRB method; assay type: functional, cell-based; conditions: HCT-8, 48 h
Procedure, shortened: (§1)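 SRB assay. Cells in DMEM high glucose with 10% FBS were seeded at 5000/well and grown 24 h; a day-0 plate was fixed at that point. Compounds were added in triplicate for 48 h. IC50 came from nonlinear regression of dose–response curves from at least two independent experiments.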

MCF7 [2] = experiment: Drug resistance index, ratio of IC50 for doxorubicin-resistant human MCF7 cells to IC50 for human MCF7 cells; assay type: functional
Procedure, shortened: (§2)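 Drug resistance index = IC50 in the resistant line / IC50 in its parental line. […] Pairs: A549/CDDP vs A549, MCF-7/DOX vs MCF-7, A2780/TAX vs A2780, HCT-8/VCT vs HCT-8.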

HepG2 = experiment: Antiproliferative activity against human HepG2 cells after 48 hrs by SRB method; assay type: functional, cell-based; conditions: HepG2, 48 h; procedure, shortened: as §1
A549 [3] = experiment: Cell cycle arrest in human A549 cells assessed as accumulation at G2/M phase at 62.5 nM after 24 hrs by Hoechst 33342 staining-based ArrayScanVTI analysis; assay type: functional
Procedure, shortened: (§3)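 A549 cells were seeded at 5000/well, cultured overnight, then treated 24 h over a 7.81–250 concentration series. Cells were fixed in prewarmed paraformaldehyde 10 min, permeabilized with Triton X-100, and nuclei stained with Hoechst 33342. Imaging was by ArrayScan VTI high-content analysis. Phase percentage = cells within a gated fluorescence intensity / total cells counted.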

[4] = Antiproliferative activity against vincristine-resistant human HCT8 cells after 48 hrs by SRB method; assay type: functional, cell-based; conditions: HCT-8, 48 h
Procedure, shortened: as §1, with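 “h. Cells were fixed with TCA at 4 °C for 1 h, stained with 0.4% SRB, and the dye was solubilized in 10 mM Tris pH 10.4. OD was read at 515 nm with day-0 OD subtracted.” for “h.”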

MCF7 [5] = experiment: Antiproliferative activity against human MCF7 cells after 48 hrs by SRB method; assay type: functional, cell-based; conditions: MCF7, 48 h; procedure, shortened: as §1
[6] = Antiproliferative activity against human CNE2 cells after 48 hrs by SRB method; assay type: functional, cell-based; conditions: CNE-2, 48 h; procedure, shortened: as §1
A2780 [7] = experiment: Antiproliferative activity against taxol-resistant human A2780 cells after 48 hrs by SRB method; assay type: functional, cell-based; conditions: A2780, 48 h; procedure, shortened: as §1
A549 [8] = experiment: Cell cycle arrest in human A549 cells assessed as accumulation at G2/M phase at 7.81 to 250 nM after 24 hrs by Hoechst 33342 staining-based ArrayScanVTI analysis; assay type: functional; procedure, shortened: as §3
Tubulin = experiment: Inhibition of tubulin polymerization (unknown origin) by DAPI staining-based fluorescence microscopy; assay type: protein-complex assay, Homo sapiens
Procedure, shortened: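 Purified tubulin (99% pure; 20 μM as supplied) mixed with compound in general tubulin buffer (80 mM PIPES pH 6.9, 2.0 mM MgCl₂, 0.5 mM EGTA) with 1 mM GTP, 20% glycerol and DAPI reporter. Polymerization tracked kinetically at 37 °C as fluorescence rise (ex 360, em 450 nm). Duplicate wells per concentration. IC50 from at least two independent experiments.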

[9] = Drug resistance index, ratio of IC50 for vincristine-resistant human HCT8 cells to IC50 for human HCT8 cells; assay type: functional, HCT-8; procedure, shortened: as §2
A2780 [10] = experiment: Antiproliferative activity against human A2780 cells after 48 hrs by SRB method; assay type: functional, cell-based; conditions: A2780, 48 h; procedure, shortened: as §1
A2780 [11] = experiment: Drug resistance index, ratio of IC50 for taxol-resistant human A2780 cells to IC50 for human A2780 cells; assay type: functional; procedure, shortened: as §2
SW480 = experiment: Antiproliferative activity against human SW480 cells after 48 hrs by SRB method; assay type: functional, cell-based; conditions: SW480, 48 h; procedure, shortened: as §1
A549 [12] = experiment: Antiproliferative activity against cis-platinum-resistant human A549 cells after 48 hrs by SRB method; assay type: functional, cell-based; conditions: A549, 48 h
Procedure, shortened: as §1, with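 “h. Cells were fixed with TCA at 4 °C for 1 h, stained with 0.4% SRB, and the dye was solubilized in 10 mM Tris pH 10.4. OD was read at 515 nm with day-0 OD subtracted.” for “h.”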

A549 [13] = experiment: Drug resistance index, ratio of IC50 for cis-platinum-resistant human A549 cells to IC50 for human A549 cells; assay type: functional; procedure, shortened: as §2
MCF7 [14] = experiment: Antiproliferative activity against doxorubicin-resistant human MCF7 cells after 48 hrs by SRB method; assay type: functional, cell-based; conditions: MCF7, 48 h; procedure, shortened: as §1
A549 [15] = experiment: Antiproliferative activity against human A549 cells after 48 hrs by SRB method; assay type: functional, cell-based; conditions: A549, 48 h
Procedure, shortened: as §1, with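 “h. Cells were fixed with TCA at 4 °C for 1 h, stained with 0.4% SRB, and the dye was solubilized in 10 mM Tris pH 10.4. OD was read at 515 nm with day-0 OD subtracted.” for “h.”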

Tubulin (Homo sapiens) = Tubulin (Homo sapiens) (UniProt P68371+Q9H4B7+P0DPH7+P68366+Q13509+Q71U36+P04350+Q3ZCM7+P07437+P68363+Q9BQE3+Q6PEY2+Q13885+Q9BVA1+Q9BUF5); experiment: Inhibition of tubulin polymerization (unknown origin) at 20 uM by DAPI staining-based fluorescence microscopy; assay type: protein-complex assay

Compound: COc1ccc(/C=C/C(=O)c2ccccc2-c2ccc(F)cc2)cc1O
- IC50 [1]: 38 nM
- Ratio IC50 (MCF7 [2]): 0.04
- IC50 (HepG2): 23 nM
- Activity (A549 [3]): Active
- IC50 [4]: 420 nM
- IC50 (MCF7 [5]): 190 nM
- IC50 [6]: 87 nM
- IC50 (A2780 [7]): 500 nM
- Activity (A549 [8]): Active
- IC50 (Tubulin): 1300 nM
- Ratio IC50 [9]: 11
- IC50 (A2780 [10]): 27 nM
- Ratio IC50 (A2780 [11]): 18
- IC50 (SW480): 57 nM
- IC50 (A549 [12]): 430 nM
- Ratio IC50 (A549 [13]): 10
- IC50 (MCF7 [14]): 7 nM
- IC50 (A549 [15]): 65 nM

Compound: COc1ccc(/C=C/C(=O)c2ccccc2-c2cccc(F)c2)cc1
- IC50 [1]: 200 nM
- Ratio IC50 (MCF7 [2]): 0.64
- IC50 (HepG2): 110 nM
- IC50 [4]: 220 nM
- IC50 (MCF7 [5]): 640 nM
- IC50 [6]: 73 nM
- IC50 (A2780 [7]): 860 nM
- IC50 (Tubulin): 4000 nM
- Ratio IC50 [9]: 1.1
- IC50 (A2780 [10]): 160 nM
- Ratio IC50 (A2780 [11]): 5.2
- IC50 (SW480): 140 nM
- IC50 (A549 [12]): 480 nM
- Ratio IC50 (A549 [13]): 2.1
- IC50 (MCF7 [14]): 84 nM
- IC50 (A549 [15]): 280 nM

Compound: COc1ccc(-c2ccccc2C(=O)/C=C/c2ccc(F)cc2)cc1OC
- IC50 (HepG2): 4300 nM
- IC50 (MCF7 [5]): 7100 nM
- IC50 [6]: 5400 nM
- inhibition (Tubulin (Homo sapiens)): inactive
- IC50 (SW480): 6800 nM
- IC50 (A549 [15]): 8600 nM

Compound: COc1cccc(/C=C/C(=O)c2ccccc2-c2ccc(F)cc2)c1OC
- IC50 (HepG2): 5000 nM
- IC50 (MCF7 [5]): 5300 nM
- IC50 [6]: 5200 nM
- inhibition (Tubulin (Homo sapiens)): Active
- IC50 (SW480): 5700 nM
- IC50 (A549 [15]): 7100 nM

Compound: COc1ccc(-c2ccccc2C(=O)/C=C/c2ccc(Br)cc2)cc1OC
- IC50 (HepG2): 3300 nM
- IC50 (MCF7 [5]): 8300 nM
- IC50 [6]: 4800 nM
- inhibition (Tubulin (Homo sapiens)): inactive
- IC50 (SW480): 6500 nM
- IC50 (A549 [15]): 6800 nM

Compound: COc1ccc(OC)c(/C=C/C(=O)c2ccccc2-c2ccc(OC)c(OC)c2)c1
- IC50 (HepG2): 2100 nM
- IC50 (MCF7 [5]): 3100 nM
- IC50 [6]: 2400 nM
- inhibition (Tubulin (Homo sapiens)): Active
- IC50 (SW480): 5200 nM
- IC50 (A549 [15]): 4100 nM

Compound: COc1ccc(/C=C/C(=O)c2ccccc2-c2cc(OC)c(OC)c(OC)c2)cc1O
- IC50 [1]: 520 nM
- Ratio IC50 (MCF7 [2]): 0.24
- IC50 (HepG2): 190 nM
- IC50 [4]: 2000 nM
- IC50 (MCF7 [5]): 680 nM
- IC50 [6]: 790 nM
- IC50 (A2780 [7]): 1600 nM
- IC50 (Tubulin): 2800 nM
- Ratio IC50 [9]: 4
- IC50 (A2780 [10]): 380 nM
- Ratio IC50 (A2780 [11]): 4.3
- IC50 (SW480): 300 nM
- IC50 (A549 [12]): 590 nM
- Ratio IC50 (A549 [13]): 2
- IC50 (MCF7 [14]): 170 nM
- IC50 (A549 [15]): 290 nM

Compound: COc1ccc(/C=C/C(=O)c2ccccc2-c2ccc(F)cc2)cc1OC
- IC50 (HepG2): 95 nM
- IC50 (MCF7 [5]): 240 nM
- IC50 [6]: 81 nM
- IC50 (SW480): 570 nM
- IC50 (A549 [15]): 440 nM

Compound: CC(=O)O[C@H]1C(=O)[C@@]2(C)[C@H]([C@H](OC(=O)c3ccccc3)[C@]3(O)C[C@H](OC(=O)[C@H](O)[C@@H](NC(=O)c4ccccc4)c4ccccc4)C(C)=C1C3(C)C)[C@]1(OC(C)=O)CO[C@@H]1C[C@@H]2O [PACLITAXEL]
- IC50 [1]: 21 nM
- IC50 (HepG2): 28 nM
- IC50 [4]: 2600 nM
- IC50 (SW480): 7 nM

Compound: O=C(/C=C/c1cccs1)c1ccccc1-c1ccc(F)cc1
- IC50 (HepG2): 6200 nM
- IC50 (MCF7 [5]): 9500 nM
- IC50 [6]: 5900 nM
- inhibition (Tubulin (Homo sapiens)): Active
- IC50 (SW480): 16000 nM
- IC50 (A549 [15]): 12000 nM

Compound: COc1cccc2c1C(=O)c1c(O)c3c(c(O)c1C2=O)C[C@@](O)(C(=O)CO)C[C@@H]3O[C@H]1C[C@H](N)[C@H](O)[C@H](C)O1 [DOXORUBICIN]
- IC50 [4]: 3400 nM
- IC50 (A2780 [7]): 1900 nM
- IC50 (A549 [12]): 290 nM

Compound: O=C(/C=C/c1ccccc1-c1ccc(F)cc1)c1cccc(O)c1
- IC50 (HepG2): 4200 nM
- IC50 (MCF7 [5]): 9300 nM
- IC50 [6]: 7300 nM
- IC50 (SW480): 8700 nM
- IC50 (A549 [15]): 6900 nM
